# Assay results taken from ChEMBL document CHEMBL1146217, “Growth inhibition of Mycobacterium bovis, Mycobacterium tuberculosis and Mycobacterium avium in vitro: effect of 1-beta-D-2'-arabinofuranosyl and 1-(2'-deoxy-2'-fluoro-beta-D-2'-ribofuranosyl) pyrimidine nucleoside analogs” (J Med Chem, 2007).
# Activity calls are given as the source filed them. No cut-off for these calls is given here.
# Tested on: Mycobacterium tuberculosis
# Test: Antimycobacterial activity against drug-resistant Mycobacterium tuberculosis H37Rv at 2mg/mL by BACTEC assay
# Type: functional, organism-based
# Summary of the method: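 Radiometric BACTEC 12B (7H12) vials with a growing inoculum of 2.5-5.0 × 10⁵ CFU/vial, two-fold compound dilutions, 37 °C. Growth index read daily in a BACTEC 460 until 1:100 inoculum controls reached GI 30. Percent inhibition = (GI test/GI control) × 100.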
structure (smiles),measurement,value
CO[C@H]1/C=C/O[C@@]2(C)Oc3c(C)c(O)c4c(O)c(c(/C=N/N5CCN(C)CC5)c(O)c4c3C2=O)NC(=O)/C(C)=C\C=C\[C@H](C)[C@H](O)[C@@H](C)[C@@H](O)[C@@H](C)[C@H](OC(C)=O)[C@@H]1C [RIFAMPIN],Activity,inactive
